Assays:
[1] = Pseudo first order rate constant of NBP alkylation was determined at 37 degree Centigrade; type: ADME
Method in brief: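 Alkylating agent (0.087 or 0.174 mM) reacted at 37 °C with 4-(4-nitrobenzyl)pyridine (40.6 mM, pseudo-first-order excess). Medium was aqueous acetone (52.2:47.8 v/v) with 17.4 mM Tris-HCl, pH 7.4. k' was taken from plots of log(% remaining alkylating species) vs time.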

[2] = Half-life after NBP alkylation; type: ADME
Method in brief: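 NBP alkylation at 37 °C in aqueous acetone (52.2:47.8, v/v) with 40.6 mM NBP (pseudo-first-order excess), 17.4 mM Tris-HCl pH 7.4, and 0.087 or 0.174 mM alkylating agent. First-order rate constants were taken from plots of log(percent remaining alkylating species) vs time. Adduct was read at 560 nm after triethylamine alkalization.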

[3] = test system: L1210; experiment: In vitro growth inhibition against L1210 murine leukemia cells; type: functional, cell-based; settings: Mus musculus
Method in brief: (§1)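 Cells were exposed to drug in vitro for 48 h (L1210 murine leukemia; CCRF-CEM human lymphoblast). The value is the drug concentration giving 50% growth inhibition.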

[4] = test system: CCRF-CEM; experiment: In vitro growth inhibition against CCRF-CEM human lymphoblast cells; type: functional, cell-based; method in brief: as §1
[5] = test system: SK-MEL-2; experiment: In vitro cytotoxicity was determined against SK-MEL-2 human melanoma cell line using NCI screen; type: functional, cell-based
[6] = test system: SN12C; experiment: (§2) In vitro cytotoxicity was determined against SN12 KI human renal tumor cell line using NCI screen; type: functional, cell-based
[7] = test system: HCC 2998; experiment: In vitro cytotoxicity was determined against HCC 2998 human colon tumor cell line using NCI screen; type: functional, cell-based
[8] = test system: K562; experiment: In vitro cytotoxicity was determined against K-562 human leukemia cell line using NCI screen; type: functional, cell-based
[9] = test system: COLO 320; experiment: In vitro cytotoxicity was determined against COLO 320 human colon tumor cell line using BACTEC screen; type: functional, cell-based
[10] = test system: SF-539; experiment: In vitro cytotoxicity was determined against SF-539 human CNS tumor cell line using NCI screen; type: functional, cell-based
[11] = test system: MCF7; experiment: In vitro cytotoxicity was determined against MCF-7M human breast tumor cell line using BACTEC screen; type: functional, cell-based
[12] = test system: HCT-15; experiment: In vitro cytotoxicity was determined against HCT-15 human colon tumor cell line using NCI screen; type: functional, cell-based
[13] = test system: U-251; experiment: In vitro cytotoxicity was determined against U251 human CNS tumor cell line using NCI screen; type: functional, cell-based
[14] = test system: UACC-62; experiment: In vitro cytotoxicity was determined against UACC-62 human melanoma cell line using NCI screen; type: functional, cell-based
[15] = test system: HOP-19; experiment: In vitro cytotoxicity was determined against HOP-19 human non-small cell lung carcinoma cell line using NCI screen; type: functional, cell-based
[16] = test system: SK-MEL-5; experiment: In vitro cytotoxicity was determined against SK-MEL-5 human melanoma cell line using NCI screen; type: functional, cell-based
[17] = test system: CCRF-SB; experiment: In vitro cytotoxicity was determined against CCRF-SB human leukemia cell line using NCI screen; type: functional, cell-based
[18] = test system: NCI-H460; experiment: In vitro cytotoxicity was determined against H460 human non-small cell lung carcinoma cell line using NCI screen; type: functional, cell-based
[19] = test system: Hs-578T; experiment: In vitro cytotoxicity was determined against Hs 578.T human breast tumor cell line using BACTEC screen; type: functional, cell-based
[20] = test system: IGROV-1; experiment: In vitro cytotoxicity was determined against IGROVI human ovarian cell line using NCI screen; type: functional, cell-based
[21] = test system: TE-671; experiment: In vitro cytotoxicity was determined against TE671 human CNS tumor cell line using NCI screen; type: functional, cell-based
[22] = test system: HT-29; experiment: In vitro cytotoxicity was determined against HT-29 human colon tumor cell line using BACTEC screen; type: functional, cell-based
[23] = test system: UO-31; experiment: In vitro cytotoxicity was determined against UO-31 human renal tumor cell line using NCI screen; type: functional, cell-based
[24] = test system: OVCAR-5; experiment: In vitro cytotoxicity was determined against OVCAR5 human ovarian cell line using NCI screen; type: functional, cell-based
[25] = test system: A2780; experiment: In vitro cytotoxicity was determined against A2780 human ovarian cell line using NCI screen; type: functional, cell-based
[26] = test system: COLO 320; experiment: In vitro cytotoxicity was determined against COLO 320 DM human colon tumor cell line using NCI screen; type: functional, cell-based
[27] = test system: KM-20L2; experiment: In vitro cytotoxicity was determined against KM20L2 human colon tumor cell line using NCI screen; type: functional, cell-based
[28] = species on record: Homo sapiens; experiment: In vitro cytotoxicity was determined against SKLU human non-small cell lung carcinoma cell line using BACTEC screen; type: functional
[29] = test system: SK-OV-3; experiment: In vitro cytotoxicity was determined against SKOV-3 human ovarian cell line using NCI screen; type: functional, cell-based
[30] = test system: OM-1; experiment: In vitro cytotoxicity was determined against OM-1 human colon tumor cell line using BACTEC screen; type: functional, cell-based
[31] = test system: KM12; experiment: In vitro cytotoxicity was determined against KM12 human colon tumor cell line using NCI screen; type: functional, cell-based
[32] = test system: MOLT-4; experiment: In vitro cytotoxicity was determined against MOLT-4 human leukemia cell line using NCI screen; type: functional, cell-based
[33] = test system: COLO 205; experiment: In vitro cytotoxicity was determined against COLO-205 human colon tumor cell line using NCI screen; type: functional, cell-based
[34] = test system: SF-295; experiment: In vitro cytotoxicity was determined against SF-295, U251, SNB19 human CNS tumor cell line using NCI screen; type: functional, cell-based
[35] = test system: SNB-19; experiment: In vitro cytotoxicity was determined against SNB19 human CNS tumor cell line using NCI screen; type: functional, cell-based
[36] = test system: A498; experiment: In vitro cytotoxicity was determined against A 498 human renal tumor cell line using NCI screen; type: functional, cell-based
[37] = test system: HCT-116; experiment: In vitro cytotoxicity was determined against COLO 320 DM,HCT-15, COLO-205, HCT116 HCC 2998, KM20L2, KM12 human colon tumor cell line using NCI screen; type: functional, cell-based
[38] = test system: UACC-257; experiment: In vitro cytotoxicity was determined against UACC-257 human melanoma cell line using NCI screen; type: functional, cell-based
[39] = test system: RPMI-8226; experiment: In vitro cytotoxicity was determined against RPMI 8226 human leukemia cell line using NCI screen; type: functional, cell-based
[40] = test system: SK-MEL-28; experiment: In vitro cytotoxicity was determined against SK-MEL-28 human melanoma cell line using NCI screen; type: functional, cell-based
[41] = test system: SNB-78; experiment: In vitro cytotoxicity was determined against SNB78 human CNS tumor cell line using NCI screen; type: functional, cell-based
[42] = test system: NCI-H23; experiment: In vitro cytotoxicity was determined against H23 human non-small cell lung carcinoma cell line using NCI screen; type: functional, cell-based
[43] = test system: CCRF-CEM; experiment: In vitro cytotoxicity was determined against CCRF-CEM human leukemia cell line using NCI screen; type: functional, cell-based
[44] = test system: SF-268; experiment: In vitro cytotoxicity was determined against SF-268 human CNS tumor cell line using NCI screen; type: functional, cell-based
[45] = test system: Malme-3M; experiment: In vitro cytotoxicity was determined against MALME-3M human melanoma cell line using NCI screen; type: functional, cell-based
[46] = test system: M19-MEL; experiment: In vitro cytotoxicity was determined against M19-MEL human melanoma cell line using NCI screen; type: functional, cell-based
[47] = test system: HOP-62; experiment: In vitro cytotoxicity was determined against HOP-62 human non-small cell lung carcinoma cell line using NCI screen; type: functional, cell-based
[48] = species on record: Homo sapiens; experiment: In vitro cytotoxicity was determined against CALU 3 human non-small cell lung carcinoma cell line using BACTEC screen; type: functional
[49] = test system: LOX IMVI; experiment: In vitro cytotoxicity was determined against LOX human melanoma cell line using NCI screen; type: functional, cell-based
[50] = test system: SK-MES-1; experiment: In vitro cytotoxicity was determined against SKMES human non-small cell lung carcinoma cell line using BACTEC screen; type: functional, cell-based
[51] = test system: SN12C; experiment: as §2; type: functional, cell-based; remark: listed apart in the source
[52] = test system: HOP-18; experiment: In vitro cytotoxicity was determined against HOP-18 human non-small cell lung carcinoma cell line using NCI screen; type: functional, cell-based

## O=S(=O)(CCCl)c1ccccc1
[1]
  k': < 0.00012 min⁻¹
[2]
  half-life: > 96 h
[3]
  IC50: 2.3 µM
[4]
  IC50: 2.25 µM

## ClCC[Se]CCCl
[2]
  half-life: 0.004 h

## CC[Se](=O)(=O)c1ccccc1
[1]
  k': 0.00248 min⁻¹
[2]
  half-life: 4.67 h
[3]
  IC50: 5 µM
[4]
  IC50: 10 µM

## CS(=O)(=O)CS(=O)(=O)OCCCl
[1]
  k': 0.00123 min⁻¹
[2]
  half-life: 9.4 h
[3]
  IC50: 3 µM

## COc1ccc([Se](=O)(=O)CCCl)cc1
[1]
  k': 0.00125 min⁻¹
[2]
  half-life: 9.25 h
[3]
  IC50: 0.36 µM
[4]
  IC50: 0.14 µM

## O=[Se](=O)(CCCl)c1ccccc1
[5]
  IC50: 3.7 µM
[6]
  IC50: 4.6 µM
[1]
  k': 0.00138 min⁻¹
[7]
  IC50: 2.3 µM
[8]
  IC50: 0.45 µM
[9]
  IC50: 1.2 µM
[10]
  IC50: 6 µM
[11]
  IC50: > 4 µM
[12]
  IC50: 2.3 µM
[13]
  IC50: 6 µM
[14]
  IC50: 3.7 µM
[15]
  IC50: 4.3 µM
[16]
  IC50: 3.7 µM
[17]
  IC50: 0.45 µM
[18]
  IC50: 4.3 µM
[19]
  IC50: 0.9 µM
[20]
  IC50: 7.8 µM
[21]
  IC50: 6 µM
[22]
  IC50: 1.9 µM
[23]
  IC50: 4.6 µM
[24]
  IC50: 7.8 µM
[25]
  IC50: 7.8 µM
[26]
  IC50: 2.3 µM
[27]
  IC50: 2.3 µM
[28]
  IC50: 0.06 µM
[29]
  IC50: 7.8 µM
[30]
  IC50: > 4 µM
[31]
  IC50: 2.3 µM
[32]
  IC50: 0.45 µM
[33]
  IC50: 2.3 µM
[2]
  half-life: 8.37 h
[34]
  IC50: 6 µM
[35]
  IC50: 6 µM
[36]
  IC50: 4.6 µM
[3]
  IC50: 0.55 µM
[37]
  IC50: 2.3 µM
[38]
  IC50: 3.7 µM
[39]
  IC50: 0.45 µM
[4]
  IC50: 0.15 µM
[40]
  IC50: 3.7 µM
[41]
  IC50: 6 µM
[42]
  IC50: 4.3 µM
[43]
  IC50: 0.45 µM
[44]
  IC50: 6 µM
[45]
  IC50: 3.7 µM
[46]
  IC50: 3.7 µM
[47]
  IC50: 4.3 µM
[48]
  IC50: 2.2 µM
[49]
  IC50: 3.7 µM
[50]
  IC50: 0.15 µM
[51]
  IC50: 4.6 µM
[52]
  IC50: 4.3 µM

## O=[N+]([O-])c1ccc([Se](=O)(=O)CCCl)cc1
[1]
  k': 0.0104 min⁻¹
[2]
  half-life: 1.08 h
[3]
  IC50: 0.9 µM
[4]
  IC50: 0.4 µM

## CS(=O)(=O)OCCC[Se](=O)(=O)c1ccccc1
[1]
  k': 0.00121 min⁻¹
[2]
  half-life: 9.55 h
[3]
  IC50: 1.2 µM
[4]
  IC50: 0.9 µM

## ClCC[Se]c1ccccc1
[2]
  half-life: 0.031 h

## O=[Se](O)c1ccccc1 [BENZENE SELENOIC ACID]
[3]
  IC50: 3 µM

## O=C(O)CCCc1ccc(N(CCCl)CCCl)cc1 [CHLORAMBUCIL]
[1]
  k': 0.00149 min⁻¹
[2]
  half-life: 7.75 h

From ChEMBL document CHEMBL1124780, “Phenyl selenones: alkyl transfer by selenium-carbon bond cleavage” (J Med Chem, 1990)
